Molecules are shown by their SMILES. Activity calls are given as the source filed them. The rule behind the calls is not given here.

In assay [1] the target is T1, Scaffold protein ILK (Homo sapiens) (UniProt Q13418).
T1 sequence (whole entry): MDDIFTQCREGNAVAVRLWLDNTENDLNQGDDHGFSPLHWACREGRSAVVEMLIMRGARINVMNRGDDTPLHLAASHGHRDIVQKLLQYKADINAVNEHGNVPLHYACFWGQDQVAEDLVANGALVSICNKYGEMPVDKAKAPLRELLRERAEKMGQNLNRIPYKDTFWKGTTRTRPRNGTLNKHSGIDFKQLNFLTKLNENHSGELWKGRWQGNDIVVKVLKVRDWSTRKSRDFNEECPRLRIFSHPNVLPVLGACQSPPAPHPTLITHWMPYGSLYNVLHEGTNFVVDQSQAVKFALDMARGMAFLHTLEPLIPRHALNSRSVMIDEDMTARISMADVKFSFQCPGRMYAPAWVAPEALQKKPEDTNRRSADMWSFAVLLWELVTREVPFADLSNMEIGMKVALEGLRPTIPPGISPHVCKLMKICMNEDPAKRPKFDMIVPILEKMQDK
Kind of assay: Inhibition of ILK Protein Kinase Domain labeling site in human Huh-7 cell lysate at 1 uM by KiNativ Profiling analysis relative to control. The class given is subcellular.

The target in assay [2] is T2, Serine/threonine-protein kinase 3 (Homo sapiens) (UniProt Q13188).
T2 sequence (whole entry): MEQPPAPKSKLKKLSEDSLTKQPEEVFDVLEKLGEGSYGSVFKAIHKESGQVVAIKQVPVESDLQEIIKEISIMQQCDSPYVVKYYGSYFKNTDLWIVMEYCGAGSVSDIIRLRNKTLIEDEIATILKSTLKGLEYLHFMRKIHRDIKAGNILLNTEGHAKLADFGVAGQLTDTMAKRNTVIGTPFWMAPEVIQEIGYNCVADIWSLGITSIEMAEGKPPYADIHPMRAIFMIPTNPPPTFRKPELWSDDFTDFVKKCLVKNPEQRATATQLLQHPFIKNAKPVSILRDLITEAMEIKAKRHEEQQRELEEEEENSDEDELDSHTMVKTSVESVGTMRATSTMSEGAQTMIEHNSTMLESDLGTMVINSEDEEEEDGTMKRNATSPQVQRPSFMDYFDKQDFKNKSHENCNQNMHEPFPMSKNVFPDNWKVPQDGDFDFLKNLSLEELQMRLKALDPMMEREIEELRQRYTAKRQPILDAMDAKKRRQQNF
Kind of assay: Inhibition of MST2 Lys2 labeling site harbouring IHRDIKAGNILLNTEGHAK in human Huh-7 cell lysate at 1 uM by KiNativ Profiling analysis relative to control. It counts as subcellular.

Assay [3] deals with Phosphatidylinositol 4-kinase beta (Homo sapiens) (UniProt Q9UBF8). Kind of assay: Inhibition of PI4KB ATP labeling site harbouring VPHTQAVVLNSKDKAPYLIYVEVLECENFDTTSVPAR in human A-375 cells at 0.5 uM by KiNativ Profiling analysis relative to control. The class given is cell-based.
Phosphatidylinositol 4-kinase beta (Homo sapiens), sequence (Q9UBF8 2-816 limits assumed): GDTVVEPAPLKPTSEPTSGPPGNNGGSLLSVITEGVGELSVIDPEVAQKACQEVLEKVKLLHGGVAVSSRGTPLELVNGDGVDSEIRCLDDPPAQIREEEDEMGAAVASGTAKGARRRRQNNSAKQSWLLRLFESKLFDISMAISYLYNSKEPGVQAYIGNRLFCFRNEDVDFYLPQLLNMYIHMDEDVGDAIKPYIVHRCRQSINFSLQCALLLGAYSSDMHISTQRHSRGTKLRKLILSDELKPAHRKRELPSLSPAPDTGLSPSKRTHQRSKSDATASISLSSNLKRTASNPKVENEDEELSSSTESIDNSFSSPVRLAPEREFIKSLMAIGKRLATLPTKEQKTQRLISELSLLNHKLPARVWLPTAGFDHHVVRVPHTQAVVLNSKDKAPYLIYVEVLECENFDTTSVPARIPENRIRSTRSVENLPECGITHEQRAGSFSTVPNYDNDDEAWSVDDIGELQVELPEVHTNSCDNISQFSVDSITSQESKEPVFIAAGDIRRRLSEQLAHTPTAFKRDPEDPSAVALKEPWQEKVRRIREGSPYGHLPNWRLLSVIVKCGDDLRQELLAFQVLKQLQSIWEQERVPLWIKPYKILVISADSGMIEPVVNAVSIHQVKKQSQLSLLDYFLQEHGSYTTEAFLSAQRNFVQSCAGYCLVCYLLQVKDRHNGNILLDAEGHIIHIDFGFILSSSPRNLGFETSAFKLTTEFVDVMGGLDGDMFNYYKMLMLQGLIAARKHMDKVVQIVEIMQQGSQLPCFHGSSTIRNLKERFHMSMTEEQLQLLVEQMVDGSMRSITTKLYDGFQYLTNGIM
In assay [4] the target is Serine/threonine-protein kinase MARK2 (Homo sapiens) (UniProt Q7KZI7). The assay can be described thus: Inhibition of MARK2 (unknown origin) at 1 uM by Ambit Kinomescan binding assay relative to control.
Serine/threonine-protein kinase MARK2 (Homo sapiens), sequence (Q7KZI7 whole entry): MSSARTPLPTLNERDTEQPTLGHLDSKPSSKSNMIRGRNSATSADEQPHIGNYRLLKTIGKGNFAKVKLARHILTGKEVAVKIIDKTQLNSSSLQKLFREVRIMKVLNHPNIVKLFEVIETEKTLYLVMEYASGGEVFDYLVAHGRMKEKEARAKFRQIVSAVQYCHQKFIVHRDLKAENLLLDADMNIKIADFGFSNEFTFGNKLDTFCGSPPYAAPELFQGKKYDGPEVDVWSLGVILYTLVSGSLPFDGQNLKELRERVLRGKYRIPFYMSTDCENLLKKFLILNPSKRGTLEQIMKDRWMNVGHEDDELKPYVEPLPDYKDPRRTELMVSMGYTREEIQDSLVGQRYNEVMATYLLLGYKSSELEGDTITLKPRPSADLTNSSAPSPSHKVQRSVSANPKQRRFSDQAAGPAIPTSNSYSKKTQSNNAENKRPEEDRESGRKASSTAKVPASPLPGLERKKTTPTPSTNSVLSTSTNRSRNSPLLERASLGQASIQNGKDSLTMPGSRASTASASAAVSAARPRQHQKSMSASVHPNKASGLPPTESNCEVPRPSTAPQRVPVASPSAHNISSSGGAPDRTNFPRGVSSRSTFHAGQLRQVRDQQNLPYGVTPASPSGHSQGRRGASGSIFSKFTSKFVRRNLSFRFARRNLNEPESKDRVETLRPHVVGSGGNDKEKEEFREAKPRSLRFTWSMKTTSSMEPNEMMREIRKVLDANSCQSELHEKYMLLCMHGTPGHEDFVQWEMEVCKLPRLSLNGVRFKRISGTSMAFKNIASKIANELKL
Assay [5] concerns the target Cyclin-dependent kinase-like 5 (Homo sapiens) (UniProt O76039). The assay can be described thus: Inhibition of CDKL5 (unknown origin) at 1 uM by Ambit Kinomescan binding assay relative to control; values are per cent of control.
Assay [6] addresses Protein-tyrosine kinase 6 (Homo sapiens) (UniProt Q13882). The assay can be described thus: Inhibition of BRK (unknown origin) at 1 uM by Ambit Kinomescan binding assay relative to control; values are per cent of control.
Assay [7] has as its target Casein kinase I isoform delta (Homo sapiens) (UniProt P48730). Kind of assay: Inhibition of CSNK1D (unknown origin) at 1 uM by Ambit Kinomescan binding assay relative to control. The procedure, abridged:
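In vitro ATP-site competition binding assay against a panel of over 420 kinases (KinomeScan), with compound tested at 10 or 1 μM.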

Assay [8] addresses Serine/threonine-protein kinase pim-1 (Homo sapiens) (UniProt P11309). The assay can be described thus: Inhibition of PIM1 (unknown origin) at 1 uM by Ambit Kinomescan binding assay relative to control; values are per cent of control.
The target of assay [9] is Non-receptor tyrosine-protein kinase TYK2 (Homo sapiens) (UniProt P29597). Kind of assay: Inhibition of TYK2 JH2 pseudokinase domain (unknown origin) at 1 uM by Ambit Kinomescan binding assay relative to control.
Assay [10] deals with Cyclin-dependent kinase 9 (Homo sapiens) (UniProt P50750). The assay can be described thus: Inhibition of CDK9 K2 labeling site in human Huh-7 cells at 10 uM by KiNativ Profiling analysis relative to control. It counts as cell-based.
Cyclin-dependent kinase 9 (Homo sapiens), sequence (P50750 whole entry): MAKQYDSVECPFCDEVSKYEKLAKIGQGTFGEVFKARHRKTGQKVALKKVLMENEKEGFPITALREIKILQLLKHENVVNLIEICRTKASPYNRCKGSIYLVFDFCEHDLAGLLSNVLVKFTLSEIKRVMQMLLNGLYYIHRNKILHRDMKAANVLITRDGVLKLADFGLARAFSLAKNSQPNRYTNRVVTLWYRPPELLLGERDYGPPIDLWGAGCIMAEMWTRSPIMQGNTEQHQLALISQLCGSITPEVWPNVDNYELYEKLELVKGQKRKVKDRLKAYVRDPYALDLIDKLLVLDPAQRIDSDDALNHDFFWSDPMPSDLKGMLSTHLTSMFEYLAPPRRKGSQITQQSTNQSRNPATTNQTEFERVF
Assay [11] deals with Tyrosine-protein kinase Blk (Homo sapiens) (UniProt P51451). The assay can be described thus: Inhibition of BLK (unknown origin) at 10 uM by Ambit Kinomescan binding assay relative to control.
Tyrosine-protein kinase Blk (Homo sapiens), sequence (P51451 2-505 limits assumed): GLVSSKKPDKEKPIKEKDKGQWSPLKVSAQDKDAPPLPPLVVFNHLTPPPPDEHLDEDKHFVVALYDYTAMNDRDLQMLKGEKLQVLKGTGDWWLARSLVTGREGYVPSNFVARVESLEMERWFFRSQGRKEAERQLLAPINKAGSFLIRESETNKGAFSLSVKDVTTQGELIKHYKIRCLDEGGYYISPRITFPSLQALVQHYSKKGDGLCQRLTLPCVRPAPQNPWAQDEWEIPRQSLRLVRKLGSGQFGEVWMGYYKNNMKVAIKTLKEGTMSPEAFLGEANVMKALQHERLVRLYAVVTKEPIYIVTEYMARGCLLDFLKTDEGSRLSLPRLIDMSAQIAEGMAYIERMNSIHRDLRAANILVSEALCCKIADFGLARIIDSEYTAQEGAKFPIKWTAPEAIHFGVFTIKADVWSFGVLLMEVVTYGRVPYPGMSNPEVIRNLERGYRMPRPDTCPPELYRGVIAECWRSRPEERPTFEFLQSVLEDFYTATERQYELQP
Assay [12] addresses T3, Serine/threonine-protein kinase Chk1 (Homo sapiens) (UniProt O14757).
T3 sequence (whole entry): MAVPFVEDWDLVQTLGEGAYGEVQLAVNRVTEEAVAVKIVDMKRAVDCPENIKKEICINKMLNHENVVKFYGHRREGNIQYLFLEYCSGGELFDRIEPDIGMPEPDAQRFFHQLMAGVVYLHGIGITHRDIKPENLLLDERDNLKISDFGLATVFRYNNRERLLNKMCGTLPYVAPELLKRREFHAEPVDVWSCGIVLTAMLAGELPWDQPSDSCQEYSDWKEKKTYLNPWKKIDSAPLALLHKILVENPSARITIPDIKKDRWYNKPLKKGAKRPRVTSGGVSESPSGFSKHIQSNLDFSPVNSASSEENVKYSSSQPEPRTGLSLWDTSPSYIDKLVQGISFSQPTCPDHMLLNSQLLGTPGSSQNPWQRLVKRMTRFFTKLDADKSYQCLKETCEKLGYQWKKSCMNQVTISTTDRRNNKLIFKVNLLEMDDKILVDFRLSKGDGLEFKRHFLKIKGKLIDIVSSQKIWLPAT
Kind of assay: Inhibition of CHEK1 (unknown origin) at 10 uM by Ambit Kinomescan binding assay.

In assay [13] the target is RAF proto-oncogene serine/threonine-protein kinase (Homo sapiens, UniProt P04049). The assay can be described thus: Inhibition of RAF1 Lys2 labeling site in human A-375 cells at 5 uM by KiNativ Profiling analysis relative to control. The class given is cell-based.
Assay [14] deals with cAMP-dependent protein kinase catalytic subunit PRKX (Homo sapiens) (UniProt P51817). Kind of assay: Inhibition of PRKX (unknown origin) at 10 uM by Ambit Kinomescan binding assay.
cAMP-dependent protein kinase catalytic subunit PRKX (Homo sapiens), sequence (P51817 whole entry): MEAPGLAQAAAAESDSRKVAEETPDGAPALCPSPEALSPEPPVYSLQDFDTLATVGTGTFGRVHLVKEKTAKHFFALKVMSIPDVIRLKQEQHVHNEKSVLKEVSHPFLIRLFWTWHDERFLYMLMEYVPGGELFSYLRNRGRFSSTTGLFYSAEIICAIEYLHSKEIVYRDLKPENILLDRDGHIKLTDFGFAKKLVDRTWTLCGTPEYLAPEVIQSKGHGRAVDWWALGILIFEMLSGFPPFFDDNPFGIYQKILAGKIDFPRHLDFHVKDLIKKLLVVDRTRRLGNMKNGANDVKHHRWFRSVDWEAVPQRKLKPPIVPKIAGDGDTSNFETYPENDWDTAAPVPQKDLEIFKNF

Cyclin-dependent kinase-like 5 (Homo sapiens), sequence (O76039 whole entry): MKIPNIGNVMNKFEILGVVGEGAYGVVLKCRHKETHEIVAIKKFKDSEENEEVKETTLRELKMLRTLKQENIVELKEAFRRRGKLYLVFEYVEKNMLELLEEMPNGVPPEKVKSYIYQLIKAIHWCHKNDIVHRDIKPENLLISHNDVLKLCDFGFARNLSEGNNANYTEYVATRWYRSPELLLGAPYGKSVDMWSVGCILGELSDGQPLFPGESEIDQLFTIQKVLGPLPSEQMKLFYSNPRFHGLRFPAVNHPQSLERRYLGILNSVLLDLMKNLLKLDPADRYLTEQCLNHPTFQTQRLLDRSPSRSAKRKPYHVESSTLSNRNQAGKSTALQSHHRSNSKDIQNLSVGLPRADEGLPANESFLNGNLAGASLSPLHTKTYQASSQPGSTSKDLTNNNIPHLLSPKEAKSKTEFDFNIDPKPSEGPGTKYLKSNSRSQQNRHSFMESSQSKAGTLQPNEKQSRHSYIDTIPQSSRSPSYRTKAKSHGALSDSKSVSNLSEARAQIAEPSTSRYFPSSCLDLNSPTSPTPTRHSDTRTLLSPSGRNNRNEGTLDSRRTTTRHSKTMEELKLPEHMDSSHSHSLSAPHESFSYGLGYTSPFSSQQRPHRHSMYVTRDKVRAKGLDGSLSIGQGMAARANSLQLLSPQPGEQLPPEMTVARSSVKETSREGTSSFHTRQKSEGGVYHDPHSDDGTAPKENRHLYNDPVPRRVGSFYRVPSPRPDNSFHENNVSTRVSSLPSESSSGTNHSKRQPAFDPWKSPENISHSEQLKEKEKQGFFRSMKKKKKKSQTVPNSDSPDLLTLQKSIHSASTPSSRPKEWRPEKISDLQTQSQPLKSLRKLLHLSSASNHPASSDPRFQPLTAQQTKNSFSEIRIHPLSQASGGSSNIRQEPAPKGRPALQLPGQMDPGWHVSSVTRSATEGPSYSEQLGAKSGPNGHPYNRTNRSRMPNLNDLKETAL
Casein kinase I isoform delta (Homo sapiens), sequence (P48730 whole entry, looked up, canonical isoform): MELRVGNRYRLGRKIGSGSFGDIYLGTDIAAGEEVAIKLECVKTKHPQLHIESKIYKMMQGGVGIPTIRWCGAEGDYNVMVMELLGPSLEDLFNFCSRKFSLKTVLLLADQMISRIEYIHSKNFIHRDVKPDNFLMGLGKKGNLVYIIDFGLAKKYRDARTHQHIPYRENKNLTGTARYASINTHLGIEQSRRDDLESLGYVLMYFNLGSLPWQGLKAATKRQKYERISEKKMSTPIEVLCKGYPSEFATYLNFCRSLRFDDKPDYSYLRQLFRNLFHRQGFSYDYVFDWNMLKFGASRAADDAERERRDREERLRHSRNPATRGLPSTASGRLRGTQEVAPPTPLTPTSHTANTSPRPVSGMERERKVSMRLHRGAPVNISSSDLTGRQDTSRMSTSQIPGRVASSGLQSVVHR
Protein-tyrosine kinase 6 (Homo sapiens), sequence (Q13882 whole entry, looked up, canonical isoform): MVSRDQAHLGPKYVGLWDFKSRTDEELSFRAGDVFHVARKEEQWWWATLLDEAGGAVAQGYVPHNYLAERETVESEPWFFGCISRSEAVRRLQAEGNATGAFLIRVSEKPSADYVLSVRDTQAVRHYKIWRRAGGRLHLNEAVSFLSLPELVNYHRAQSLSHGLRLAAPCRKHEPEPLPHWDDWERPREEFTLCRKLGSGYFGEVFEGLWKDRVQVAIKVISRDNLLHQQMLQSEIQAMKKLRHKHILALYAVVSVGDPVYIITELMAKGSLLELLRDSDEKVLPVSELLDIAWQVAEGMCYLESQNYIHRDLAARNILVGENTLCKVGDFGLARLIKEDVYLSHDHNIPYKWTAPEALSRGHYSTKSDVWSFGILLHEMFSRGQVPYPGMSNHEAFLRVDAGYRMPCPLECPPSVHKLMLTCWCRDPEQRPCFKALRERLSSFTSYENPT
Serine/threonine-protein kinase pim-1 (Homo sapiens), sequence (P11309 whole entry, looked up, the tested form may be a part): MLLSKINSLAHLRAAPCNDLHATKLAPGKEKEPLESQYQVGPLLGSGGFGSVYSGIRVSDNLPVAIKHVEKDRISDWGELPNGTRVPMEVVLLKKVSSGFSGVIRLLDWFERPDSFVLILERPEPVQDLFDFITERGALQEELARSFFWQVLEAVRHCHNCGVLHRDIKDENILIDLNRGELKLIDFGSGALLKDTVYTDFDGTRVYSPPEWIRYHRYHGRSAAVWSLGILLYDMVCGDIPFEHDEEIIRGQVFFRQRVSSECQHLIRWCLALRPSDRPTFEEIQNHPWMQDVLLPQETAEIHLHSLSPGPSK

Broadly, the inhibition is the drop in the measured response relative to a control, in per cent. As to `CNc1cc(Oc2cc(C(=O)Nc3cc(N4CCN(C)CC4)cc(C(F)(F)F)c3)ccc2C)ncn1`, the figures for the inhibition in [1] and in [2] were -2.4% and 14.4%, respectively.

One may read the residual activity as the share of the control activity or signal that is left under treatment. Regarding `CCN1CCN(Cc2ccc(NC(=O)c3ccc(C)c(/C=C/c4cnc5[nH]ccc5c4OC)c3)cc2C(F)(F)F)CC1`, the inhibition in assay [3] is 18.3%; in assay [4], 59%; in assay [7], 84%; in assay [9], 47%. In addition, the values for the residual activity in [5], in [6] and in [8] were 100%, 64% and 100%, respectively.

Turning to `CCN1CCN(Cc2ccc(NC(=O)c3ccc(C)c(Oc4ccnc5[nH]ccc45)c3)cc2C(F)(F)F)CC1`, the figures for the inhibition in [10], in assay [11] and in [13] were 0.4%, 0.45% and 83.8%, respectively. Further, the inhibition result in [12] and in assay [14] was “inactive” in each case.

(Values after ChEMBL document CHEMBL5696442, “Discovery of type II inhibitors of TGFβ-activated kinase 1 (TAK1) and mitogen-activated protein kinase kinase kinase kinase 2 (MAP4K2)” (J Med Chem, 2015).)
